Data set [1] relates to RAW264.7. The data set can be described thus: Cytotoxicity against mouse RAW264.7 cells assessed as reduction in cell viability up to 20 uM incubated for 24 hrs by MTT assay. The class given is toxicity, cell-based. The settings on record: raw264.7, 24 h. The essentials: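 Viability read by MTT in parallel with the NO assay: RAW264.7 at 1 × 10^5/well, compound at 1.25–20 μM in triplicate, LPS 100 ng/mL for 24 h.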

The subject of data set [2] is RAW264.7. The data set can be described thus: Antiinflammatory activity in mouse RAW264.7 cells assessed as inhibition of LPS-induced NO production incubated for 24 hrs by Griess reagent based assay. The class given is functional, cell-based. The settings on record: for IC50: RAW264.7, 24 h. The essentials: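 RAW264.7 (ATCC) grown in DMEM + 10% FBS, 37 °C, 5% CO2. Cells at 1 × 10^5/well treated with compound or dexamethasone at 1.25, 2.5, 5, 10, 20 μM in triplicate, then stimulated with LPS 100 ng/mL for 24 h. Supernatant nitrite measured with Griess reagent, absorbance 550 nm; IC50 from concentration series.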

For data set [3], the system named is RAW264.7. The data set can be described thus: Antiinflammatory activity in mouse RAW264.7 cells assessed as inhibition of LPS-induced iNOS protein expression incubated for 24 hrs by Western blot analysis. The class given is functional, cell-based. The settings on record: dose 5-20 µM. The essentials: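 Cells seeded at 5 × 10^5/well, exposed to compound at 10, 20, 40 μM or dexamethasone 5 μM, then LPS 0.5 μg/mL for 24 h. RIPA lysates run on 8% SDS-PAGE, transferred to PVDF. Probed overnight at 4 °C for iNOS with GAPDH as loading control, then secondary antibody 1 h at room temperature.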
In general terms: Immunoblotting shows a protein as a band on a membrane.

Structures are written as SMILES. Bounds are passed on as bounds.

What is called IC50 is the point on the concentration scale where inhibition reaches its midpoint. Take `C=C1C(=O)O[C@@H]2C[C@]3(C)[C@@H](CC[C@@H](C)OC(=O)CCCC[C@H](O)/C=C/[C@@H](O)[C@H](O)CCCCCCCC)[C@@H]3C[C@H]12`: the Activity entry in the data set on RAW264.7 [1] is on record as “Non-Toxic”. In addition, the IC50 in the data set with RAW264.7 [2] came to 11.8 µM.

Consider `C=C1C(=O)O[C@@H]2C[C@]3(C)[C@@H](CC[C@@H](C)OC(C)=O)[C@@H]3C[C@H]12`, for which the Activity result with RAW264.7 [1] is “Non-Toxic”. For the same molecule, the inhibition entry with RAW264.7 [2] and in the data set on RAW264.7 [3] was “Dose-Dependent Effect” each time. For the same molecule, the IC50 with RAW264.7 [2] was 5.64 µM.

Take `C=C1C(=O)O[C@@H]2C[C@]3(C)[C@@H](CC[C@@H](C)OC(=O)CCCCCCCCC(O)CCCCCCO)[C@@H]3C[C@H]12` (stereo not given in full): the Activity result with RAW264.7 [1] was “Non-Toxic”. Moreover, the half-maximal inhibitory concentration (IC50) with RAW264.7 [2] was determined as 9.87 µM.

As to `C[C@@H]1C[C@H]2[C@@H]3CCC4=CC(=O)C=C[C@]4(C)[C@@]3(F)[C@@H](O)C[C@]2(C)[C@@]1(O)C(=O)CO` [DEXAMETHASONE], the IC50 with RAW264.7 [2] turned out to be 8.52 µM.

On to `C=C1C(=O)O[C@@H]2C[C@]3(C)[C@@H](CC[C@@H](C)OC(=O)Cc4ccc(O)cc4C)[C@@H]3C[C@H]12`, for which the Activity result with RAW264.7 [1] is reported as “Non-Toxic”. In addition, in the data set on RAW264.7 [2], the inhibition entry is “Dose-Dependent Effect” and the IC50 was 5.82 µM. The inhibition entry with RAW264.7 [3] is “Dose-Dependent Effect”.

Turning to `C=C1C(=O)O[C@@H]2C[C@]3(C)[C@@H](CC[C@@H](C)OC(=O)CC4CCC(=O)C=C4C)[C@@H]3C[C@H]12` (stereo not given in full), in the data set on RAW264.7 [1], the Activity result is reported as “Non-Toxic”. Also, in the data set on RAW264.7 [2], the inhibition result was “Dose-Dependent Effect” and the 50% inhibitory concentration (IC50) came out at 9.15 µM. For the same molecule, the inhibition entry with RAW264.7 [3] is “Dose-Dependent Effect”.

As for `C=C1C(=O)O[C@@H]2C[C@]3(C)[C@@H](CC[C@@H](C)OC(=O)CCCC[C@@H](O)/C=C/[C@@H](O)[C@H](O)CCCCCCCC)[C@@H]3C[C@H]12`, in the data set on RAW264.7 [1], the Activity entry is recorded as “Non-Toxic”. Also, in the data set on RAW264.7 [2], the concentration for half-maximal inhibition (IC50) was found to be 11.6 µM.

Consider `C=C1C(=O)O[C@@H]2C[C@]3(C)[C@@H](CC[C@@H](C)OC(=O)CCCCCCC[C@H]4OC(=O)C[C@H]4O)[C@@H]3C[C@H]12`, for which the Activity entry with RAW264.7 [1] is given as “Non-Toxic”. Further, the IC50 with RAW264.7 [2] is 15.1 µM.

Regarding `C=C1C(=O)O[C@@H]2C[C@]3(C)[C@@H](CC[C@@H](C)OC(=O)CCCCCCC/C=C/C/C=C/CCCCC)[C@@H]3C[C@H]12`, in the data set with RAW264.7 [1], the Activity entry is “Non-Toxic”. In addition, the IC50 in the data set on RAW264.7 [2] was above 20 µM.

In the case of `C=C1C(=O)O[C@@H]2C[C@]3(C)C(CC[C@@H](C)OC(=O)CCCCCCCCO)[C@@H]3C[C@H]12` (stereo not given in full), in the data set with RAW264.7 [1], the Activity entry was “Non-Toxic”. In addition, the concentration for half-maximal inhibition (IC50) with RAW264.7 [2] was 9.75 µM.

For `C=C1C(=O)O[C@@H]2C[C@]3(C)C(CC[C@@H](C)OC(=O)CCCCCCCC(=O)O)[C@@H]3C[C@H]12` (stereo not given in full), the Activity result in the data set with RAW264.7 [1] is on record as “Non-Toxic”. Besides, in the data set on RAW264.7 [2], the half-inhibitory concentration (IC50) stood at 9.35 µM.

With `C=C1C(=O)O[C@@H]2C[C@]3(C)[C@@H](CC[C@@H](C)OC(=O)CCCCCCCCCCCCCCC)[C@@H]3C[C@H]12`, in the data set on RAW264.7 [1], the Activity result is “Non-Toxic”. Moreover, the IC50 with RAW264.7 [2] was above 20 µM.

`C=C1C(=O)O[C@@H]2C[C@]3(C)C(CC[C@@H](C)OC(=O)C[C@@H](O)CCCCCCCCCCCCCC)[C@@H]3C[C@H]12` (stereo not given in full): the Activity result with RAW264.7 [1] is on record as “Non-Toxic”. Moreover, the IC50 in the data set on RAW264.7 [2] is above 20 µM.

On to `C=C1C(=O)O[C@@H]2C[C@]3(C)[C@@H](CC[C@@H](C)OC(=O)CCCCCCC[C@@H]4OC(=O)C[C@H]4O)[C@@H]3C[C@H]12`, for which, in the data set with RAW264.7 [1], the Activity result is “Non-Toxic”. Further, in the data set on RAW264.7 [2], the inhibition result is “Dose-Dependent Effect” and the IC50 turned out to be 8.67 µM. Besides, the inhibition result in the data set on RAW264.7 [3] was “Dose-Dependent Effect”.
